Source: paper PMC11665415 (Neurobiology of Pain, 2024)
Entries after “also recorded” stand apart in the source; their conditions may differ. Like-named read-outs stand apart in the source and are kept apart here.

Legend:
[1] = system: SNI-induced cold allodynia; test: Spared nerve injury; type: in vivo, mouse; conditions: for SNI-induced cold allodynia, AUC between 0 and 6 h: day 28 post-SNI
[2] = Snapshot/standard pharmacokinetics in CD-1 mice; type: in vivo, mouse; conditions: for half-life: male, CD-1, mouse, plasma
viral entry = conditions: 1 µM, multiple cell types; ref Drewry et al., 2022; cited from earlier work
potassium channels = test: Whole-cell patch-clamp recordings of total potassium currents; type: cell-based, rat
In short: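 Rat DRG neurons cultured in medium with 10 % FBS and 15 ng/ml NGF, on poly-D-lysine/laminin-coated coverslips at 37 °C, 5 % CO₂, and used within 24 h. Whole-cell patch clamp with test compound (10 µM) or 0.1 % DMSO in the external solution. Current density–voltage and peak current density (pA/pF) given as mean ± SEM.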

SH-SY5Y cells = SH-SY5Y cells treated at 5 µM; ref Drewry et al., 2022; cited from earlier work
[3] = system: SNI-induced mechanical allodynia; test: Spared nerve injury; type: in vivo, mouse
In short: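 On day 28 after spared nerve injury, 50 % paw withdrawal threshold measured by von Frey up-down method, at baseline and from 0 to 6 h after a single IP injection. Doses: 3, 10 and 30 mg/kg in males; 30 mg/kg in females; vehicle 30 % DMSO. AUC over 0–6 h. n = 8. Two-way ANOVA with Tukey; one-way ANOVA with Dunnett.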

naïve mice [4] = test: Mechanical and cold sensitivity in naïve mice; type: in vivo, mouse; conditions: male and female naïve mice, 30 mg/kg IP
In short: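 Naïve male and female mice got test compound at 30 mg/kg IP in 30 % DMSO, with a 1 h wait before testing. Mechanical sensitivity measured with von Frey filaments by the up-down method. Cold sensitivity measured by applying an acetone drop to the hind paw.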

[5] = system: voltage-gated calcium channels; type: cell-based, rat
[6] = system: capsaicin-induced mechanical allodynia; test: Capsaicin pain model, mechanical allodynia; type: in vivo, mouse; conditions: 30 mg/kg IP
In short: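 Mice got intraplantar capsaicin (12 µg in 10 µL; vehicle 80 % saline, 10 % ethanol, 10 % Tween80) in the left footpad under isoflurane. One h later: single IP dose of test compound at 30 mg/kg or vehicle (30 % DMSO). 50 % paw withdrawal threshold by von Frey up-down method, baseline then 0–4 h post-dose. AUC over 0–4 h. n = 8 per sex. Two-way ANOVA with Tukey; one-way ANOVA with Dunnett for AUC.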

[7] = system: voltage-gated sodium channels; type: cell-based, rat; conditions: for Effect on density of sodium currents: acute application
naïve mice [8] = test: Rotarod test of motor coordination in naïve mice; type: in vivo, mouse; conditions: male and female naïve mice, 30 mg/kg IP
In short: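 Naïve male and female mice received test compound at 30 mg/kg IP, dissolved in 30 % DMSO. Motor coordination measured on the rotarod. A mouse that fell was placed back on the cylinder and the session continued.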

PIKfyve = conditions: 403 wild-type human kinases; ref Drewry et al., 2022; cited from earlier work
[9] = Snapshot pharmacokinetics in Balb/C mice; type: in vivo, mouse; conditions: 10 or 30 mg/kg IP or PO, up to five hours after dosing

Question: Which SNI-induced cold allodynia ([1]; female mice, 30 mg/kg IP) does the source give for `CN(C)CC#Cc1ccc2[nH]c3c(c2c1)-c1nc(N)ncc1CCC3` [SGC-PIKFYVE-1] here?
Answer: Its SNI-induced cold allodynia is “reduced”.

Question: And the “SNI-induced cold allodynia, AUC between 0 and 6 h” value ([1]; female mice, 30 mg/kg IP)?
Answer: The value was “reversed SNI-induced cold allodynia”.

Question: And the “SNI-induced cold allodynia, AUC between 0 and 6 h” value ([1]; male mice, 30 mg/kg IP)?
Answer: The value was “reversed SNI-induced cold allodynia”.

Question: What about the SNI-induced cold allodynia ([1]; male mice, 3, 10 and 30 mg/kg IP) of the same compound?
Answer: Its SNI-induced cold allodynia is “reduced SNI-induced cold allodynia for six hours in a dose-dependent manner”.

Question: And the “Oral bioavailability and in vivo stability (snapshot PK)” value ([2]; CD-1 mice, 10 mg/kg IP or PO, five-hour time course)?
Answer: The value was “exhibited oral bioavailability and remained relatively stable in vivo”.

Question: And the “Detectability in plasma over twenty-four hours” value ([2]; CD-1 mice, 10 mg/kg IP or PO, no time points between 8 and 24 h)?
Answer: The value was “no longer detectable after eight hours”.

Question: What about the “Adverse effects / tolerability” value ([2]; CD-1 mice, 30 mg/kg) of the same compound?
Answer: Its value is “did not induce any adverse effects; also recorded: well tolerated”.

Question: What about the “Detectability in plasma over twenty-four hours” value ([2]; CD-1 mice, 30 mg/kg IP or PO) of the same compound?
Answer: Its value is “not detectable after eight hours”.

Question: What about the “Plasma concentration relative to cellular affinity for PIKfyve” value ([2]; CD-1 mice, 30 mg/kg twice daily (BID) IP or PO) of the same compound?
Answer: The value was “well above its cellular affinity for PIKfyve”.

Question: And the half-life ([2]; ip)?
Answer: Its half-life is ~3.5 h.

Question: And the half-life ([2]; po, 30 mg/kg)?
Answer: Its half-life is 3.5 h.

Question: What about the Viral entry (viral entry) of the same compound?
Answer: Its Viral entry is “inhibited viral entry”.

Question: What about the “IK+ current or peak densities” value (potassium channels; acute treatment, 10 μM, vs 0.1 % DMSO) of the same compound?
Answer: Its value is “did not alter”.

Question: What about the “IV curve Peak/density (pA/pF)” value (potassium channels; total potassium currents, SGC-PIKFYVE-1 10 µM, DMSO control 184.90 ± 17.17) of the same compound?
Answer: Its value is 213.92 ± 21.52 pA/pF.

Question: And the Lysosomal homeostasis (SH-SY5Y cells)?
Answer: The Lysosomal homeostasis was “impacted lysosomal homeostasis”.

Question: What about the SNI-induced tactile allodynia ([3]; female mice, 30 mg/kg IP) of the same compound?
Answer: Its SNI-induced tactile allodynia is “reduced SNI-induced tactile”.

Question: What about the “Antiallodynic effect (AUC 0-6 h), dose dependence” value ([3]; male neuropathic mice, 3, 10 and 30 mg/kg IP) of the same compound?
Answer: Its value is “dose-dependent”.

Question: What about the “Paw mechanical withdrawal threshold” value ([3]; male neuropathic mice, single IP injection 30 mg/kg, day 28 post-SNI) of the same compound?
Answer: The value was “increase of the paw mechanical withdrawal threshold for four hours”.

Question: What about the “Mechanical and cold sensitivity” value (naïve mice [4]) of the same compound?
Answer: Its value is “did not induce changes”.

Question: What about the “Calcium current density and peak current” value ([5]; 10 µM, vs 0.1 % DMSO) of the same compound?
Answer: Its value is “unaffected”.

Question: What about the Fast inactivation k ([5]; total calcium currents, SGC-PIKFYVE-1 10 µM, DMSO control 0.99 ± 0.01) of the same compound?
Answer: The Fast inactivation k was 0.98 ± 0.02.

Question: And the Activation k ([5]; total calcium currents, SGC-PIKFYVE-1 10 µM, DMSO control 5.99 ± 0.64)?
Answer: Its Activation k is 5.73 ± 0.58.

Question: And the “Activation V0.5 (mV)” value ([5]; total calcium currents, SGC-PIKFYVE-1 10 µM, DMSO control −4.68 ± 0.73)?
Answer: The value was −4.31 ± 0.67 mV.

Question: What about the “Fast inactivation V0.5 (mV)” value ([5]; total calcium currents, SGC-PIKFYVE-1 10 µM, DMSO control −36.91 ± 0.73) of the same compound?
Answer: Its value is −34.76 ± 1.79 mV.

Question: And the “IV curve Peak/density (pA/pF)” value ([5]; total calcium currents, SGC-PIKFYVE-1 10 µM, DMSO control −107.71 ± 14.20)?
Answer: The value was −113.06 ± 13.24 pA/pF.

Question: And the Capsaicin-induced nociceptive behaviors ([6]; female mice)?
Answer: Its Capsaicin-induced nociceptive behaviors is “able to reduce the nociceptive behaviors”.

Question: And the “Duration of reduction of capsaicin-induced allodynia” value ([6]; male mice, 1 h after intraplantar capsaicin)?
Answer: The value was 2 h.

Question: And the Voltage-dependence of activation ([7]; 10 µM, compared to the vehicle)?
Answer: The Voltage-dependence of activation was “remained unchanged”.

Question: And the “Hyperpolarizing shift in the voltage-dependence of inactivation” value ([7]; 10 µM, vs vehicle)?
Answer: The value was 4 mV.

Question: And the Activation k ([7]; SGC-PIKFYVE-1 1 µM, DMSO control 4.93 ± 0.44)?
Answer: Its Activation k is 6.54 ± 0.66.

Question: And the Fast inactivation k ([7]; SGC-PIKFYVE-1 1 µM, DMSO control −13.64 ± 1.53)?
Answer: Its Fast inactivation k is −14.49 ± 1.69.

Question: What about the “Activation V0.5 (mV)” value ([7]; SGC-PIKFYVE-1 1 µM, DMSO control −21.776 ± 0.50) of the same compound?
Answer: The value was −21.09 ± 0.74 mV.

Question: What about the “Fast inactivation V0.5 (mV)” value ([7]; SGC-PIKFYVE-1 1 µM, DMSO control −53.6 ± 1.56) of the same compound?
Answer: Its value is −51.69 ± 1.67 mV.

Question: And the Activation k ([7]; SGC-PIKFYVE-1 10 µM, ProTxII set (Fig. 1), DMSO control 4.25 ± 0.42)?
Answer: The Activation k was 4.89 ± 0.56.

Question: And the Fast inactivation k ([7]; SGC-PIKFYVE-1 10 µM, ProTxII set (Fig. 1), DMSO control −11.11 ± 0.74)?
Answer: The Fast inactivation k was −10.32 ± 0.73.

Question: And the “Activation V0.5 (mV)” value ([7]; SGC-PIKFYVE-1 10 µM, ProTxII set (Fig. 1), DMSO control −20.48 ± 0.48)?
Answer: The value was −20.11 ± 0.63 mV.

Question: And the “Fast inactivation V0.5 (mV)” value ([7]; SGC-PIKFYVE-1 10 µM, ProTxII set (Fig. 1), DMSO control −47.42 ± 0.79)?
Answer: The value was −51.51 ± 0.79 mV.

Question: What about the “IV curve Peak/density (pA/pF)” value ([7]; SGC-PIKFYVE-1 10 µM, ProTxII set (Fig. 1), DMSO control −533.2 ± 42.99) of the same compound?
Answer: Its value is −348.7 ± 38.42 pA/pF.

Question: And the Activation k ([7]; SGC-PIKFYVE-1 10 µM, VX-548 set (Fig. 2), DMSO control 3.70 ± 0.39)?
Answer: The Activation k was 3.73 ± 0.47.

Question: What about the Fast inactivation k ([7]; SGC-PIKFYVE-1 10 µM, VX-548 set (Fig. 2), DMSO control −12.25 ± 1.08) of the same compound?
Answer: Its Fast inactivation k is −10.25 ± 1.63.

Question: What about the “Activation V0.5 (mV)” value ([7]; SGC-PIKFYVE-1 10 µM, VX-548 set (Fig. 2), DMSO control −24.61 ± 0.44) of the same compound?
Answer: Its value is −20.18 ± 0.55 mV.

Question: And the “Fast inactivation V0.5 (mV)” value ([7]; SGC-PIKFYVE-1 10 µM, VX-548 set (Fig. 2), DMSO control −52.39 ± 1.14)?
Answer: The value was −58.85 ± 1.79 mV.

Question: And the “IV curve Peak/density (pA/pF)” value ([7]; SGC-PIKFYVE-1 10 µM, VX-548 set (Fig. 2), DMSO control −358.2 ± 32.87)?
Answer: The value was −189.7 ± 47.11 pA/pF.

Question: What about the “Effect on density of sodium currents” value ([7]; 1 µM) of the same compound?
Answer: Its value is “but not at 1 µM”.

Question: What about the “Effect on density of sodium currents” value ([7]; 10 µM) of the same compound?
Answer: Its value is “decrease in the density of sodium currents”.

Question: And the “Motor coordination (rotarod)” value (naïve mice [8])?
Answer: The value was “did not induce changes”.

Question: What about the Kinome selectivity (PIKfyve) of the same compound?
Answer: Its Kinome selectivity is “highly selective for PIKfyve”.

Question: What about the “Plasma concentration relative to cellular affinity for PIKfyve” value [9] of the same compound?
Answer: The value was “maintained well above the cellular affinity for PIKfyve”.

Question: With `COc1c([C@H]2[C@H](C(=O)Nc3ccnc(C(N)=O)c3)O[C@@](C)(C(F)(F)F)[C@H]2C)ccc(F)c1F` [VX-548, reference compound] as the compound, how does the Activation k ([7]; VX-548 5 nM, DMSO control 3.70 ± 0.39) read?
Answer: Its Activation k is 6.18 ± 0.88.

Question: What about the Fast inactivation k ([7]; VX-548 5 nM, DMSO control −12.25 ± 1.08) of the same compound?
Answer: The Fast inactivation k was −9.98 ± 0.99.

Question: What about the “Activation V0.5 (mV)” value ([7]; VX-548 5 nM, DMSO control −24.61 ± 0.44) of the same compound?
Answer: Its value is −19.51 ± 0.98 mV.

Question: What about the “Fast inactivation V0.5 (mV)” value ([7]; VX-548 5 nM, DMSO control −52.39 ± 1.14) of the same compound?
Answer: Its value is −59.85 ± 1.10 mV.

Question: And the “IV curve Peak/density (pA/pF)” value ([7]; VX-548 5 nM, DMSO control −358.2 ± 32.87)?
Answer: Its value is −200.5 ± 35.37 pA/pF.

Question: With `Cc1cccc(/C=N/Nc2cc(N3CCOCC3)nc(OCCc3ccccn3)n2)c1` [apilimod, reference compound] as the compound, how does the Lysosomal homeostasis (SH-SY5Y cells) read?
Answer: Its Lysosomal homeostasis is “impacted lysosomal homeostasis”.

Question: Which results are given for ProTxII [reference compound]?
Answer: Activation k ([7]; ProTxII 5 nM, DMSO control 4.25 ± 0.42): 4.17 ± 0.49; Fast inactivation k ([7]; ProTxII 5 nM, DMSO control −11.11 ± 0.74): −11.11 ± 1.15; Activation V0.5 (mV) ([7]; ProTxII 5 nM, DMSO control −20.48 ± 0.48): −14.89 ± 0.57 mV; Fast inactivation V0.5 (mV) ([7]; ProTxII 5 nM, DMSO control −47.42 ± 0.79): −53.17 ± 1.24 mV; IV curve Peak/density (pA/pF) ([7]; ProTxII 5 nM, DMSO control −533.2 ± 42.99): −207.3 ± 57.12 pA/pF
